PubChem BioAssay AID602231 (The Scripps Research Institute Molecular Screening Center, 2012)
The source made the active and inactive calls.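 How the source made its calls: active means calcium level giving half maximal force raised by at least 10% versus DMSO, meaning delta pCa50 at or below about -0.041; inactive means the rest.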

Assay: pCa50 shift in permeabilized muscle fibers – porcine papillary fibers, force transducer, mechanism study for cardiac RTF sensitizer project (AID 602231)
Settings: Permeabilized pig cardiac fiber, Ca2+-tension pCa50 shift, at 10 µM; delta pCa50: stronger effect = higher value; maximal force change: measured here: effect on maximal fiber tension
In short: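 System: Skinned porcine cardiac papillary muscle fibers; Dosing: single 10 µM compound dose in 0.1% DMSO; Detection: fiber tension measured by force transducer; Read-out basis: pCa50 shift versus DMSO; Also added: free Ca2+ series, pCa 8.0–4.5; Benchmarks: same fiber in 0.1% DMSO alone as reference; Medium: pH 7.0 buffer with Mg-ATP and EGTA.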

Row | SMILES | delta pCa50 | maximal force change [%]
1 | Cc1ccc(/C=C2\Oc3c(ccc(O)c3CN3CCN(CCO)CC3)C2=O)cc1 | -0.027 (inactive) | -0.5
2 | CCOC(=O)c1cc2n(c1N)-c1ccccc1C2=O | 0.01 (inactive) | 2.13
3 | CCOC(=O)c1sc(N)c(C#N)c1COC(=O)CNC(=O)c1cc(OC)c(OC)c(OC)c1 | -0.039 (inactive) | 3.3
4 | Cc1cccn2c(=O)c(/C=C3\SC(=S)N(CC(C)C)C3=O)c(NCCCOC(C)C)nc12 | -0.003 (inactive) | -9.9
